The record followed here is ChEMBL document CHEMBL3616464, “One-pot synthesis of podophyllotoxin-thiourea congeners by employing NH₂SO₃H/NaI: Anticancer activity, DNA topoisomerase-II inhibition, and apoptosis inducing agents” (Bioorg Med Chem Lett, 2015).

pIC50: −log10 of the molar value. Calls of active or inactive are those of the source. No cut-off for these calls is given here.

The term pIC50 denotes the negative decadic logarithm of the IC50, by convention in mol/L. Read a low pIC50 as a large IC50.

Data set [1] in a line: Cytotoxicity against human HGC cells after 48 hrs by MTT assay. It is filed as functional, cell-based. A general note: Tetrazolium dyes change colour on reduction, which living cells bring about.
The subject of data set [2] is LNCaP. As to the kind of experiment: Cytotoxicity against human LNCAP cells after 48 hrs by MTT assay. Type of data set: functional, cell-based.
Data set [3] has as its system DU-145. As to the kind of experiment: Cytotoxicity against human DU145 cells after 48 hrs by MTT assay. It is filed as functional, cell-based. The note with it: DU-145, 48 h.
Data set [4] can be described thus: Cytotoxicity against human RWPE1 cells after 48 hrs by MTT assay. It is filed as cell-based. The conditions noted are these: RWPE-1, 48 h.
The subject of data set [5] is A549. As to the kind of experiment: Cytotoxicity against human A549 cells after 48 hrs by MTT assay. It is filed as functional, cell-based. The note with it: A549, 48 h.
Data set [6] relates to MDA-MB-231. The data set is described as follows: Cytotoxicity against human MDA-MB-231 cells after 48 hrs by MTT assay. The note with it: MDA-MB-231, 48 h. Type of data set: functional, cell-based.
Data set [7] concerns A549. The data set is described as follows: Cytotoxicity against human A549 cells at 100 uM after 48 hrs by MTT assay. Type of data set: functional, cell-based.
A short description of data set [8]: Therapeutic index, ratio of IC50 for human RWPE1 cells to IC50 for human LNCAP cells. It is filed as cell-based. The conditions noted are these: RWPE1 cells versus LNCAP cells, read-out: Ratio IC50. Summed up:
(§1)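 Selectivity expressed as the fold by which the IC50 in normal prostate epithelial RWPE-1 cells exceeds the IC50 in the prostate cancer line (DU-145 or LNCaP).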

Data set [9] in a line: Therapeutic index, ratio of IC50 for human RWPE1 cells to IC50 for human DU145 cells. It is filed as cell-based. The note with it: RWPE1 cells versus DU145 cells, read-out: Ratio IC50. Summed up: as §1
The subject of data set [10] is LNCaP. The data set is described as follows: Cytotoxicity against human LNCAP cells at 100 uM after 48 hrs by MTT assay. It is filed as functional, cell-based.
Data set [11] relates to DU-145. The data set is described as follows: Cytotoxicity against human DU145 cells at 100 uM after 48 hrs by MTT assay. Type of data set: functional, cell-based.
For the next data set, the system named is HGC. The data set is described as follows: Cytotoxicity against human HGC cells at 100 uM after 48 hrs by MTT assay. Type of data set: functional, cell-based.
Data set [12] is described as follows: Cytotoxicity against human RWPE1 cells at 100 uM after 48 hrs by MTT assay. Type of data set: cell-based. The conditions noted are these: rwpe-1, 48 h.
For data set [13], the system named is MDA-MB-231. The data set is described as follows: Cytotoxicity against human MDA-MB-231 cells at 100 uM after 48 hrs by MTT assay. Type of data set: functional, cell-based.

For the compound `COc1ccc(NC(=S)N[C@@H]2c3cc4c(cc3[C@@H](c3cc(OC)c(OC)c(OC)c3)[C@H]3C(=O)OC[C@@H]32)OCO4)cc1OC`, the pIC50 in data set [1] is 4.63; with LNCaP [2] it was under 4.00; with DU-145 [3], 4.23; in [4], under 4.00; in the data set with A549 [5], 4.18; in the data set on MDA-MB-231 [6] it was under 4.00.
Regarding `COc1cc([C@@H]2c3cc4c(cc3[C@@H](NC(=S)Nc3ccc(C(C)C)cc3)[C@H]3COC(=O)[C@H]23)OCO4)cc(OC)c1OC`, the pIC50 in data set [1] is under 4.00; in the data set on LNCaP [2] it was 4.07; with DU-145 [3], 4.22; in data set [4], under 4.00; in the data set with A549 [5], 4.21; with MDA-MB-231 [6] it was under 4.00.
As to `COc1cc([C@@H]2c3cc4c(cc3[C@@H](NC(=S)Nc3c(C)cc(C)cc3C)[C@H]3COC(=O)[C@H]23)OCO4)cc(OC)c1OC`, the negative logarithm of the IC50 (pIC50) is 4.22 in data set [1]; 4.40 in the data set on LNCaP [2]; 4.98 with DU-145 [3]; 4.14 in data set [4]; 4.71 in the data set with MDA-MB-231 [6]. For the same compound, the outcome in the data set on A549 [7] was inactive. In addition, the selectivity ratio in [8] was determined as 1.8; in data set [9], 6.8.
`COc1cc([C@@H]2c3cc4c(cc3[C@@H](NC(=S)Nc3ccccc3F)[C@H]3COC(=O)[C@H]23)OCO4)cc(OC)c1OC`: the negative logarithm of the IC50 (pIC50) is 4.65 in data set [1]; under 4.00 with LNCaP [2]; 4.20 in the data set on DU-145 [3]; under 4.00 in data set [4]; under 4.00 in the data set on MDA-MB-231 [6]. For the same compound, in the data set with A549 [7], the outcome was inactive.
For the compound `COc1cc([C@@H]2c3cc4c(cc3[C@@H](NC(=S)Nc3ccccc3C(F)(F)F)[C@H]3COC(=O)[C@H]23)OCO4)cc(OC)c1OC`, the pIC50 in [1] was 4.07; in the data set with LNCaP [2] it was 4.89; in the data set on DU-145 [3], 5.63; in data set [4] it was 4.35; with A549 [5] it was under 4.00; with MDA-MB-231 [6] it was 4.07. The selectivity ratio in data set [8] was 3.4; in data set [9], 19.
For the compound `COc1cc([C@@H]2c3cc4c(cc3[C@@H](NC(=S)Nc3ccc(Cl)c(Cl)c3)[C@H]3COC(=O)[C@H]23)OCO4)cc(OC)c1OC`, the pIC50 in [1] is 4.06; in the data set with LNCaP [2] it was 4.70; in the data set on DU-145 [3], 4.85; in [4] it was under 4.00; in the data set on MDA-MB-231 [6], 4.93. The outcome with A549 [7] was inactive.
`COc1cc([C@@H]2c3cc4c(cc3[C@H](O)[C@H]3COC(=O)[C@H]23)OCO4)cc(OC)c1OC` [PODOFILOX] gave a pIC50 with A549 [5] of 3.89.
In the case of `COc1cc([C@@H]2c3cc4c(cc3[C@@H](NC(=S)Nc3ccc(F)cc3)[C@H]3COC(=O)[C@H]23)OCO4)cc(OC)c1OC`, the outcome with LNCaP [10], in the data set with A549 [7], in the data set on DU-145 [11], in the data set with HGC and with MDA-MB-231 [13] was inactive. Besides, the Activity result in data set [12] was “Non-toxic”.
Take `COc1cc([C@@H]2c3cc4c(cc3[C@@H](NC(=S)Nc3cccc(F)c3)[C@H]3COC(=O)[C@H]23)OCO4)cc(OC)c1OC`: the result with LNCaP [10], in the data set on A549 [7], in the data set with DU-145 [11], in the data set with HGC and in the data set on MDA-MB-231 [13] was inactive. The Activity entry in [12] is “Non-toxic”.
On to `COc1cc([C@@H]2c3cc4c(cc3[C@@H](NC(=S)Nc3ccc([N+](=O)[O-])cc3)[C@H]3COC(=O)[C@H]23)OCO4)cc(OC)c1OC`, for which the pIC50 in data set [1] is 4.16; in the data set with LNCaP [2], 4.27; in the data set with DU-145 [3], 5.10; in [4], 4.25; in the data set on A549 [5], 4.36; in the data set on MDA-MB-231 [6], 4.50. In addition, the selectivity ratio in [9] is 7.2.
With `COc1ccc(OC)c(NC(=S)N[C@@H]2c3cc4c(cc3[C@@H](c3cc(OC)c(OC)c(OC)c3)[C@H]3C(=O)OC[C@@H]32)OCO4)c1`, the outcome in the data set with LNCaP [10], with A549 [7], in the data set on DU-145 [11], in the data set with HGC and in the data set on MDA-MB-231 [13] was inactive. Moreover, the Activity result in [12] is given as “Non-toxic”.
On to `COc1ccc(NC(=S)N[C@@H]2c3cc4c(cc3[C@@H](c3cc(OC)c(OC)c(OC)c3)[C@H]3C(=O)OC[C@@H]32)OCO4)c(OC)c1`, for which the result in the data set on LNCaP [10], in the data set with A549 [7], with DU-145 [11], in the data set with HGC and with MDA-MB-231 [13] was inactive. For the same compound, in [12], the Activity entry is recorded as “Non-toxic”.
Turning to `COc1cc([C@@H]2c3cc4c(cc3[C@@H](NC(=S)Nc3ccc(OCc5ccccc5)cc3)[C@H]3COC(=O)[C@H]23)OCO4)cc(OC)c1OC`, the result in the data set on LNCaP [10], in the data set with A549 [7], with DU-145 [11], in the data set on HGC and in the data set with MDA-MB-231 [13] was inactive. The Activity result in [12] was “Non-toxic”.
For `COc1cc(NC(=S)N[C@@H]2c3cc4c(cc3[C@@H](c3cc(OC)c(OC)c(OC)c3)[C@H]3C(=O)OC[C@@H]32)OCO4)cc(OC)c1`, the outcome with LNCaP [10], in the data set with A549 [7], in the data set with DU-145 [11], in the data set on HGC and with MDA-MB-231 [13] was inactive. In addition, the Activity entry in data set [12] is recorded as “Non-toxic”.
For `COc1cc(NC(=S)N[C@@H]2c3cc4c(cc3[C@@H](c3cc(OC)c(OC)c(OC)c3)[C@H]3C(=O)OC[C@@H]32)OCO4)ccc1[N+](=O)[O-]`, the result in the data set on LNCaP [10], in the data set on A549 [7], with DU-145 [11], in the data set with HGC and with MDA-MB-231 [13] was inactive. The Activity result in [12] is “Non-toxic”.
Regarding `COc1cc([C@@H]2c3cc4c(cc3[C@@H](NC(=S)Nc3cccc(C(F)(F)F)c3)[C@H]3COC(=O)[C@H]23)OCO4)cc(OC)c1OC`, the pIC50 in data set [1] is 4.89; with LNCaP [2] it was 4.65; with DU-145 [3], 4.68; in data set [4], under 4.00; in the data set on MDA-MB-231 [6], 4.75. The outcome in the data set with A549 [7] was inactive.
Take `COc1cc([C@@H]2c3cc4c(cc3[C@@H](NC(=S)Nc3ccc(C#N)cc3)[C@H]3COC(=O)[C@H]23)OCO4)cc(OC)c1OC`: the outcome in the data set with LNCaP [10], with A549 [7], with DU-145 [11], in the data set with HGC and with MDA-MB-231 [13] was inactive.
For `COc1cc([N+](=O)[O-])ccc1NC(=S)N[C@@H]1c2cc3c(cc2[C@@H](c2cc(OC)c(OC)c(OC)c2)[C@H]2C(=O)OC[C@@H]21)OCO3`, the outcome with LNCaP [10], with A549 [7], in the data set with DU-145 [11], in the data set with HGC and in the data set with MDA-MB-231 [13] was inactive. In data set [12], the Activity entry was “Non-toxic”.
